M1 antagonist – antagonists of rat M1 muscarinic receptor | Muscarinic acetylcholine receptor M1 (Rattus norvegicus), P08482 | CHO-M1 cells, Fluo-4 calcium, ACh EC80 antagonist mode; hits give low values | B-score at 10 µM | 64,000 compounds, 3.4% hits;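 active = calcium fluorescence response, raw or row-and-column corrected B-score, differing from the plate sample mean either way at a set confidence level, mostly lower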
M1 agonist – M1 muscarinic receptor agonists, primary screen, CHO-M1 cells, Fluo-4 calcium, agonist mode | Muscarinic acetylcholine receptor M1 | Fluo-4 calcium fluorescence; hits give high values | B-score at 10 µM | 64,000 compounds, 3% hits | AID 626, 2007;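 active = fluorescence rise, raw or as B-score row- and column-corrected plate score, outside the 99.7% band of its plate's samples, either direction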
TNAP act DEA – human TNAP enzyme activators, primary screen, biochemical, luminescent, intermediate phosphate acceptor level; Alkaline phosphatase, tissue-nonspecific isozyme (Homo sapiens), P05186; purified TNAP, CDP-star luminescence, 100 mM DEA, 30 min; hits give high values; scale: 0 levamisole-inhibited, 1 vehicle-only enzyme; activation factor at 20 µM; 64,000 tested, under 10 active; AID 813, 2007;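 active = activation factor of at least 2 at 20 µM, relative to controls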
D1 allo mod – D1 CRE-luciferase signal change, two-sided – cell-based, HEK293 D1, dopamine EC30, D1 allosteric modulator project, primary screen; dopamine EC30 potentiation; actives deviate in either direction; AID 641, 2007; 58,000 compounds, 5.9% hits; B-score at 10 µM;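 active = luminescence count or its row- and column-corrected plate score outside the 99.7% band of the plate's sample wells, on either side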
Target sequence (P21728 whole entry, looked up): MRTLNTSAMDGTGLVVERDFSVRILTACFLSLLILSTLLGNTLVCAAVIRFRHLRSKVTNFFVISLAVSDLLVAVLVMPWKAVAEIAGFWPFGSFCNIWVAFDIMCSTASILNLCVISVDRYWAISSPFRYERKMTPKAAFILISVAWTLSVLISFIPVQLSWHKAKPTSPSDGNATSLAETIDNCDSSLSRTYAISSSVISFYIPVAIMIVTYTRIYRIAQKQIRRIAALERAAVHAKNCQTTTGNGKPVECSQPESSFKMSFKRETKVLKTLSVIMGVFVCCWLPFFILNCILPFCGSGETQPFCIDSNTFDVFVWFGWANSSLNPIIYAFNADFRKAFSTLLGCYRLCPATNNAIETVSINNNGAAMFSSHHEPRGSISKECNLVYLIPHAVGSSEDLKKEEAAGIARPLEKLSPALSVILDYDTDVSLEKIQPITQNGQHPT
S1P3 agonist – human S1P3 receptor agonists, primary screen, cell-based, primary and confirmation, NFAT-BLA reporter; activation, % at 4.5 µM; Sphingosine 1-phosphate receptor 3 (Homo sapiens), Q99500; S1P3 NFAT-BLA reporter cells, agonism, FRET ratio; relative to 1 µM S1P, basal subtracted; AID 373, 2006; 60,000 compounds, 0.1% hits;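 active = activation above the screen-wide mean plus 3 SD, cut at about 4.5% in these data, passing the limit was not always enough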
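material = human S1P3 NFAT-BLA reporter CHO cells | schedule = 4 h compound at 37 °C, 2 h substrate at RT | measured by = fluorescent BLA substrate, ex 405 nm, em 460/535 nm ratio | controls = 1 µM S1P reference | replication = primary once, confirmation triplicate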
S1P1 ag-PAM – S1P1 agonists and agonism potentiators, primary screen, cell-based, primary and confirmation screens, CRE-bla reporter; activation, % at 9.5 µM; S1P1 CRE-bla cells, forskolin, beta-lactamase FRET, potentiator mode; S1P1 agonist co-added at EC20, 2 nM; 100% = saturating reference agonist, 0% = basal; Sphingosine 1-phosphate receptor 1 (Homo sapiens), P21453; 56,000 compounds, 0.57% hits;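 active = activation above a cutoff set at the mean activation of all tested compounds plus 3 SD, cut at about 54% in these data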;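 note: forskolin at 4 µM as EC80 and the EC20 agonist is SEW2871; 100% = SEW2871 at its EC100 plus forskolin at EC80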
An asterisk follows results filed as active. In the library only some 11% were active in any assay of this set; here they are far more common.

Results for c1ccc2c(c1)CCN(c1nc3cc4c(cc3s1)OCCO4)C2 ?
M1 antagonist: -0.382; M1 agonist: 0.0405; TNAP act DEA: 0.9; D1 allo mod: -6.09*; S1P3 agonist: 0.8; S1P1 ag-PAM: 7.7

Results for CCN(CC(=O)NC(=O)NCc1ccco1)Cc1nc2ccccc2c(=O)[nH]1 ?
M1 antagonist: 0.0673; M1 agonist: 0.0129; TNAP act DEA: 1.4; D1 allo mod: 0.299; S1P3 agonist: 0.2; S1P1 ag-PAM: -6.2

How did COc1ccc(C(=O)N2CCN(C3CCC(c4ccccc4)CC3)CC2)cc1OC (stereo not given) do in these assays?
M1 antagonist: -0.0973; M1 agonist: -0.468; TNAP act DEA: 0.8; D1 allo mod: -5.09*; S1P3 agonist: -0.4; S1P1 ag-PAM: 2.0

What do the screens show for `COC(=O)CC1C(=O)NCCN1C(=O)NC1CCCCC1` (stereo not given)?
M1 antagonist: -0.167; M1 agonist: 0.716; TNAP act DEA: 0.8; D1 allo mod: -0.563; S1P3 agonist: 0.9; S1P1 ag-PAM: -9.1

How did CC(=O)c1sc(NC(=O)c2ccco2)nc1-c1ccccc1 do in these assays?
M1 antagonist: -0.00051; M1 agonist: 0.441; TNAP act DEA: 0.9; D1 allo mod: -0.756; S1P3 agonist: -0.8; S1P1 ag-PAM: 8.4

How did CSc1nnc(-c2ccc(F)cc2)o1 do in these assays?
M1 antagonist: -0.0292; M1 agonist: -0.636; TNAP act DEA: 0.9; D1 allo mod: -1.08; S1P3 agonist: -0.6; S1P1 ag-PAM: -3.8

How did CCCCOc1ccc(-c2nnn(CC(=O)Nc3ncc(CC(=O)OCC)s3)n2)cc1 do in these assays?
M1 antagonist: 2.54*; M1 agonist: -1.03; TNAP act DEA: 0.9; D1 allo mod: -0.853; S1P3 agonist: 0.2; S1P1 ag-PAM: -17.7

What do the screens show for `Cc1cc(C)n(-c2nc(NCCO)c3c4c(sc3n2)CCCC4)n1`?
M1 antagonist: 0.0613; M1 agonist: -0.962; TNAP act DEA: 0.9; D1 allo mod: 0.0259; S1P3 agonist: 27.9*; S1P1 ag-PAM: -68.5

How did Cc1cc(C)nc(SCC(=O)Nc2ccc(N3CCOCC3)c(Cl)c2)n1 do in these assays?
M1 antagonist: -0.838; M1 agonist: 1.47; TNAP act DEA: 0.9; D1 allo mod: -0.224; S1P3 agonist: -0.8

Results for COc1ccc(S(=O)(=O)Nc2ccc3c(c2)OCCO3)cc1Cl ?
M1 antagonist: -0.503; M1 agonist: 0.377; TNAP act DEA: 1; D1 allo mod: -2.01; S1P3 agonist: -1.0; S1P1 ag-PAM: 18.0

How did O=P(O)(CCCCP(=O)(O)CCc1ccccc1)CCc1ccccc1 do in these assays?
M1 antagonist: 0.126; M1 agonist: -0.212; TNAP act DEA: 1; D1 allo mod: 0.612; S1P3 agonist: 0.4; S1P1 ag-PAM: -0.3

Results for COc1ccc(-c2cc(C(F)(F)F)n3nc(C(=O)N4CCCC4)cc3n2)cc1 ?
M1 antagonist: 1.78*; M1 agonist: -0.721; TNAP act DEA: 1; D1 allo mod: 0.603; S1P3 agonist: -0.7

Results for CCN(CC)CCCN1C(=O)C(O)=C(C(=O)c2ccc(C)o2)C1c1ccco1 (stereo not given) ?
M1 antagonist: -1.15; M1 agonist: 0.426; TNAP act DEA: 1; D1 allo mod: 1.24; S1P3 agonist: -0.3

Results for Cc1cccc(-n2ncc3c(Nc4ccc(F)cc4)ncnc32)c1 ?
M1 antagonist: 0.0012; M1 agonist: 0.85; TNAP act DEA: 1.1; S1P3 agonist: 0.0; S1P1 ag-PAM: 1.2

How did COC(=O)[C@H](C)NC(=O)Nc1ccc(S(N)(=O)=O)cc1 do in these assays?
M1 antagonist: 1.59*; M1 agonist: 0.411; TNAP act DEA: 1; D1 allo mod: 0.295; S1P3 agonist: -1.1; S1P1 ag-PAM: -9.9

What do the screens show for `Cc1c(Cl)ccc2c1NC(=O)C21NC(CCC(N)=O)[C@H]2C(=O)N(c3ccc(Cl)cc3)C(=O)[C@H]21` (stereo not given in full)?
M1 antagonist: 1.81*; M1 agonist: 0.422; TNAP act DEA: 0.9; D1 allo mod: -0.474; S1P3 agonist: -0.8; S1P1 ag-PAM: 1.0

How did CCOc1ccc(NC(=O)c2cc3n(n2)C(C(F)(F)F)CC(c2ccco2)N3)cc1 (stereo not given) do in these assays?
M1 antagonist: -1.01; M1 agonist: -1.09; TNAP act DEA: 1; D1 allo mod: -7.48*; S1P3 agonist: -0.8; S1P1 ag-PAM: 44.4

Results for CC(C)CCNC(=O)Cn1c(NCCC(C)C)nc2c1c(=O)n(C)c(=O)n2C ?
M1 antagonist: 1.3*; M1 agonist: -1.27; TNAP act DEA: 0.8; D1 allo mod: -0.00418; S1P3 agonist: -0.2; S1P1 ag-PAM: 5.5

How did Cc1c(C(C)O)nnn1-c1nonc1N (stereo not given) do in these assays?
M1 antagonist: 0.201; M1 agonist: -0.034; TNAP act DEA: 1; D1 allo mod: 0.338; S1P3 agonist: -0.4; S1P1 ag-PAM: -0.5

How did CCSc1nc2sc3c(c2c(=O)n1C1CCCCC1)CCN(C)C3 do in these assays?
M1 antagonist: -2.3*; M1 agonist: -0.89; TNAP act DEA: 1; S1P3 agonist: -4.0; S1P1 ag-PAM: 5.7

How did Cn1c(=O)c2c(-c3ccccc3)n(C3CCCCC3)cc2n(C)c1=O do in these assays?
M1 antagonist: -0.176; M1 agonist: 0.0795; TNAP act DEA: 1; D1 allo mod: 4.27; S1P3 agonist: 12.9*; S1P1 ag-PAM: -7.9

How did CC(C)(C)NC(=O)c1ccccc1-c1nc(-c2ccccc2Cl)no1 do in these assays?
M1 antagonist: -0.453; M1 agonist: 1.11; TNAP act DEA: 0.9; D1 allo mod: 0.556; S1P3 agonist: -0.4; S1P1 ag-PAM: 3.7

Results for CC(C)Cn1c(N)c(C(=O)CSc2ccc3c(c2)OCCO3)c(=O)n(C)c1=O ?
M1 antagonist: -0.0346; M1 agonist: 3.94; TNAP act DEA: 0.9; D1 allo mod: -0.0486; S1P3 agonist: -2.2; S1P1 ag-PAM: 104.5*

What do the screens show for `c1cncc(-c2nc3c4ccccc4nc(N4CCC(N5CCCCC5)CC4)n3n2)c1`?
M1 antagonist: -6.71*; M1 agonist: -0.251; TNAP act DEA: 0.9; D1 allo mod: 0.834; S1P3 agonist: 0.3; S1P1 ag-PAM: -41.0

Results for O=C1CN(C(=O)CCCc2c[nH]c3ccccc23)c2ccccc2N1 ?
M1 antagonist: -0.251; M1 agonist: -0.872; TNAP act DEA: 0.9; D1 allo mod: -0.648; S1P3 agonist: 1.1; S1P1 ag-PAM: 4.2

How did Cc1ccc(C(=O)/C=C/Nc2ccccc2C(N)=O)o1 do in these assays?
M1 antagonist: -0.431; M1 agonist: 0.811; TNAP act DEA: 0.9; D1 allo mod: -4.14*; S1P3 agonist: -0.7; S1P1 ag-PAM: -3.5

How did N#Cc1c2c(c(NCc3ccco3)n3c1nc1ccccc13)CCC2 do in these assays?
M1 antagonist: -0.0573; M1 agonist: -0.492; TNAP act DEA: 1; D1 allo mod: -0.269; S1P3 agonist: -0.7; S1P1 ag-PAM: -27.5

How did CCOC(=O)C1(c2nc(N)cs2)COC(=O)C1 (stereo not given) do in these assays?
M1 antagonist: 1.18; M1 agonist: -0.134; TNAP act DEA: 0.9; S1P3 agonist: -0.6; S1P1 ag-PAM: 13.0

From PubChem
